The source of these data is ChEMBL document CHEMBL4513216, “Probing the Open Global Health Chemical Diversity Library for Multistage-Active Starting Points for Next-Generation Antimalarials” (ACS Infect Dis, 2020).

This series in a line: Toxicity liver stage against HepG2, at 10uM. As to conditions: human, HepG2-A16-CD81EGFP cells; read-out: INHIBITION
The series is classed as cell-based. Details: test concentration 10 uM, cell line HepG2-A16-CD81EGFP. Summed up: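 Uninfected HepG2-A16-CD81EGFP cells, 3 × 10^3 per well, 1536-well, plated on prespotted compound at 10 μM final, parasite-free screening media added to match infected plates; puromycin 10 μM positive, DMSO 0.5% negative; run in parallel with 48 h PbLuc assay at 37 °C, 5% CO2; viability by CellTiter-Glo luminescence, normalized to controls.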
In the case of `CN1CCN(C[C@@H]2CN(C(=O)CC3CCCCC3)C[C@@H]2CO)CC1`, the cytotoxicity at 10 µM is -8.76%.

Consider `Cc1cc(C)c(Cn2cncn2)cc1CN1CCC(CN)C1` (stereo not given), for which the cytotoxicity at 10 µM is -11.3%.

Regarding `Cc1cnn(CC2CCCN2C(=O)CCc2cscn2)c1` (stereo not given), the cytotoxicity at 10 µM is -11.9%.

With `C[C@H](C(=O)N1Cc2ccccc2CC2(CCCN2C)C1)c1ccccc1` (stereo not given in full), the cytotoxicity at 10 µM amounted to 6.42%.

Turning to `COCc1noc(Cc2cc(Cl)c3c(c2)OCCCO3)n1`, the cytotoxicity at 10 µM came to 0.583%.

As to `O=C(Cc1cccc(O)c1)NC1CCN(c2cccc(Cl)c2)C1` (stereo not given), the cytotoxicity at 10 µM came out at 17.1%.

On to `COc1c(C)cnc(CNC(=O)c2cc(C)nc3onc(C)c23)c1C`, for which the cytotoxicity at 10 µM was -0.947%.

For the molecule `CN1CCN(CCOc2ccc(NC(=O)c3ccncc3)cc2)CC1`, the cytotoxicity at 10 µM was -5.18%.

Consider `Cc1cc(NC(=O)c2ccc(F)cc2Br)n(C)n1`, for which the cytotoxicity at 10 µM was -3.12%.

With `CCc1ccc(CN2Cc3nccn3CC(CN3CCOCC3)C2)o1` (stereo not given), the cytotoxicity at 10 µM is -87.9%.

On to `CC(=O)N(Cc1noc(C)n1)C1CCN(Cc2ccon2)C1` (stereo not given), for which the cytotoxicity at 10 µM worked out at 4.74%.

On to `O=C(CN1C(=O)CC2(CCCC2)C1=O)NCCc1nccs1`, for which the cytotoxicity at 10 µM stood at 0.566%.

`Cc1nn(CC(C)C)c(N(C)C)c1CNCCC(=O)NC(C)C`: the cytotoxicity at 10 µM was 7.45%.

For `Cc1cnn(CC2CCCN2CC(=O)NC2CCN(C3CC3)CC2)c1` (stereo not given), the cytotoxicity at 10 µM was 0.109%.

As to `CCc1c(C(=O)O)nnn1-c1cc(C)ccc1C`, the cytotoxicity at 10 µM was -23.7%.

For the molecule `O=C(c1cccs1)N1CCc2nnc(COc3cncnc3)n2CC1`, the cytotoxicity at 10 µM came out at 8.13%.

For `Cc1ncsc1CN(C)Cc1cc2c(cc1OC(F)F)OCO2`, the cytotoxicity at 10 µM stood at 6.22%.

As to `O=C1COC2(CCN(c3ncccn3)CC2)CN1c1ccsc1`, the cytotoxicity at 10 µM was -0.31%.

Regarding `O=C(O)c1c(-c2ccncc2)ncc2c1CCN(Cc1ccco1)C2`, the cytotoxicity at 10 µM is -3.6%.

`Cc1ccc(OCC(=O)N2C[C@@H]3CN(C)CCO[C@@H]3C2)cc1`: the cytotoxicity at 10 µM is -0.204%.

For `O=C(Cn1cnc2cc3c(cc21)OCCCO3)NC1CCCC1`, the cytotoxicity at 10 µM is 3.92%.

In the case of `Cn1ncc2c(=O)[nH]c(CN3CCc4ccccc4C3)nc21`, the cytotoxicity at 10 µM was -2.72%.

As to `O=C(Nc1ccc(-c2csnn2)cc1)N1CCC(N2CCCC2)C1` (stereo not given), the cytotoxicity at 10 µM is -8.79%.

Regarding `Cc1ccc2c(c1)SCC(=O)N2CC(=O)N1CCC[C@H]1c1nc(C)no1`, the cytotoxicity at 10 µM amounted to 7.95%.

Take `NC(=O)NC(=O)C(c1ccccc1)N1CCN(Cc2ccc(Cl)s2)CC1` (stereo not given): the cytotoxicity at 10 µM is -6.7%.

In the case of `CCCS(=O)(=O)N1C[C@@H](Oc2ccccn2)[C@H]2OCCC[C@H]21`, the cytotoxicity at 10 µM was 0.516%.

For the molecule `CC(C)CCn1[nH]c(CNc2ccccc2)nc1=O`, the cytotoxicity at 10 µM worked out at 1.62%.

Consider `Cc1cc(C(=O)N2CC[C@H]3[C@H]2CCN3S(C)(=O)=O)c(C)o1`, for which the cytotoxicity at 10 µM is -83.1%.

For the molecule `CCn1c(CN(C)Cc2cnc(C)s2)nc2cc(F)ccc21`, the cytotoxicity at 10 µM is -31.9%.

`Cc1cc(C2CCCN2C(=O)c2cnn(C)c2)on1` (stereo not given): the cytotoxicity at 10 µM was -1.85%.

Regarding `Cc1ccc(C(=O)N2CC[C@H]3[C@H]2CCN3CC2CCOCC2)cc1F`, the cytotoxicity at 10 µM is -83.3%.

Take `Cn1cc(CN2C[C@@H]3CN(C(=O)c4cccn4C)CCO[C@@H]3C2)cn1`: the cytotoxicity at 10 µM is -110%.

In the case of `Cc1cnn(CC2CCCN2Cc2nnc(C)o2)c1` (stereo not given), the cytotoxicity at 10 µM is -11.2%.

As for `COc1cccc(-c2n[nH]cc2-c2nc(CC3CCN(C)CC3)no2)c1`, the cytotoxicity at 10 µM is -9.98%.

In the case of `CC(=O)N1CCN(CCNS(=O)(=O)c2cccc(F)c2)CC1`, the cytotoxicity at 10 µM came out at 6.99%.

On to `CC(C)c1nccn1Cc1cc(C(=O)NCC(F)(F)F)n[nH]1`, for which the cytotoxicity at 10 µM is 3.73%.

Take `CCOC(=O)C1CC2(CCCC2)N2CCC(=O)N12` (stereo not given): the cytotoxicity at 10 µM was determined as 1.53%.

Take `CC(C)C(=O)N(C)Cc1nnc2n1CCCCC2`: the cytotoxicity at 10 µM was -8.2%.

On to `CC(C)C(=O)N1CCC12CCCN(C(=O)c1ccnnc1)C2` (stereo not given), for which the cytotoxicity at 10 µM turned out to be 7.8%.

Take `CC1CCCCN1c1nc2c(c(=O)[nH]1)CCN(Cc1ccccc1F)C2` (stereo not given): the cytotoxicity at 10 µM is -4.39%.

As for `CCc1nc(CNC(=O)c2ccc(C(C)N3CCCCC3)o2)cc(=O)[nH]1` (stereo not given), the cytotoxicity at 10 µM is -13.6%.

Take `CC(C)(C)CC(=O)Nc1ncn(CC(=O)NCc2ccccc2)n1`: the cytotoxicity at 10 µM was -3.38%.

Regarding `O=C(NCCn1nc2ccccn2c1=O)c1cc(C2CC2)[nH]n1`, the cytotoxicity at 10 µM turned out to be 0.763%.

As for `CC(C)COCCC(=O)NCCC(=O)N1CCN(c2ccccn2)CC1`, the cytotoxicity at 10 µM turned out to be 9.46%.

Regarding `COCc1cccc(NC(C)C(=O)N(C)Cc2cccc(F)c2)c1` (stereo not given), the cytotoxicity at 10 µM turned out to be 12.2%.

As to `Cc1nn(CCCNC(=O)C2CCN(S(C)(=O)=O)CC2)c(Cl)c1Cl`, the cytotoxicity at 10 µM was -11.3%.

For `O=C(NCc1ccco1)c1ccc(N2CCOCC2)cc1`, the cytotoxicity at 10 µM came to 4.31%.

On to `O=C1COC[C@H]([C@H](O)c2ccc(NC(=O)c3cccnc3)cc2)N1`, for which the cytotoxicity at 10 µM is 0.317%.

Regarding `O=C1CC(c2ccncc2)C2(CCN(C(=O)c3cccc(F)c3)CC2)N1` (stereo not given), the cytotoxicity at 10 µM is -74.4%.

With `COc1ccc(F)cc1CSCC(=O)N(C)C1CC1`, the cytotoxicity at 10 µM is 0.611%.

As to `Cc1ccc(OCC2CCCN(C(=O)CN3CCOCC3)C2)cc1` (stereo not given), the cytotoxicity at 10 µM was -25.6%.

As for `O=C(NCc1ccc2c(c1)OCCO2)N1CCC(CO)CC1`, the cytotoxicity at 10 µM is -4.62%.

As to `O=C(Cc1csc(-c2cccc(Cl)c2)n1)NCc1cccc(C(=O)O)c1`, the cytotoxicity at 10 µM was -0.0616%.

As for `Cc1nc2n(n1)CC(NCc1csc(-c3ccsc3)n1)CC2` (stereo not given), the cytotoxicity at 10 µM was -0.544%.

Take `Cc1cc(C(=O)N2C[C@@H]3CCCO[C@@H]3[C@H](N(C)C(C)C)C2)c(C)[nH]1`: the cytotoxicity at 10 µM stood at 10.2%.

For `CC(=O)N(C)Cc1cccc(NC(=O)c2cnn(C)c2C)c1`, the cytotoxicity at 10 µM was 3.5%.

For the molecule `CCSC1(CNc2ncc(Br)cn2)CCOCC1`, the cytotoxicity at 10 µM was -2.72%.

With `Cn1ccc(CN2CCCC23CCNCC3)n1`, the cytotoxicity at 10 µM turned out to be 4.86%.

With `Cn1cc(CN2C[C@H]3CCC[C@@]3(COc3cccnc3)C2)cn1`, the cytotoxicity at 10 µM is -107%.

Consider `Cc1nc(CN2CCC(C(=O)N(C)C3CCC(C)CC3)CC2)cs1` (stereo not given), for which the cytotoxicity at 10 µM came to 2.84%.

As for `O=C(CSc1nnc2n1N=CN(c1ccccc1)C2)c1ccccc1`, the cytotoxicity at 10 µM worked out at 9.11%.

On to `CN1CCN(c2cc(NC(=O)Cn3ccc4ccccc43)ncn2)CC1`, for which the cytotoxicity at 10 µM was -0.973%.

`COCCN1CCC2(CC1)CC(COC)N(c1ncccn1)C2` (stereo not given): the cytotoxicity at 10 µM is -3.53%.

Regarding `CCn1nc(C)c(C(C)NC(=O)c2cccc(NCC(=O)O)c2)c1C` (stereo not given), the cytotoxicity at 10 µM came to 3.04%.

In the case of `CCCc1ccc(C(=O)N2Cc3c(Cn4ccnc4)nn(C)c3C2)cc1`, the cytotoxicity at 10 µM is -73%.

As to `Cc1cc(C(=O)NCc2ccc(-c3n[nH]cc3C(=O)N(C)C)cc2)on1`, the cytotoxicity at 10 µM was determined as 4.29%.

With `Cc1cc(C)nc(N2CCC(Cn3cc(C(N)=O)cn3)CC2)n1`, the cytotoxicity at 10 µM amounted to 3.65%.

For the molecule `O=C(CCNC(=O)c1ccccc1F)NCCNc1cccnc1`, the cytotoxicity at 10 µM was -7.55%.

Regarding `CCN(CC1CCOC1)C(=O)Nc1ccc(N2CCCCC2)nc1` (stereo not given), the cytotoxicity at 10 µM is -6.45%.

Consider `Cc1cc(C)c2nc(C)c(C(=O)N3CCC(CCN(C)C)CC3)cc2c1`, for which the cytotoxicity at 10 µM is -4.91%.

As to `COCCOc1ccc(CNc2nc3ccccc3nc2N)cn1`, the cytotoxicity at 10 µM came to 33.9%.

Take `O=C(CCN1CCCCCC1c1ccco1)N1CCOCC1` (stereo not given): the cytotoxicity at 10 µM is 6.14%.

In the case of `COc1ccc(CCNC(C)c2ccc3[nH]c(=O)[nH]c3c2)cc1OC` (stereo not given), the cytotoxicity at 10 µM is -16.8%.

With `CC(c1cccc(-c2ncccc2F)c1)N(C)C` (stereo not given), the cytotoxicity at 10 µM was -19.4%.

As to `COCCN1C[C@@H](C)[C@@]2(COCCN(C(=O)c3ccccn3)C2)C1`, the cytotoxicity at 10 µM was 9.58%.

In the case of `Cc1nn(C)c2nc(-c3ccccn3)nc(NCCCOC(C)C)c12`, the cytotoxicity at 10 µM is 1.5%.

`CN(C)c1cc(CNC(=O)c2ccc(=O)[nH]n2)ccn1`: the cytotoxicity at 10 µM is 0.962%.

Regarding `CC(OCC1CC1)C(=O)N1CCCN(Cc2cnn(C)c2)CC1` (stereo not given), the cytotoxicity at 10 µM was 2.55%.

As to `CC(c1nc(C2CC2)no1)N1CCN(c2ccc(C#N)cn2)CC1` (stereo not given), the cytotoxicity at 10 µM came out at 1.18%.

For `NC(=O)N1CCC2(CC1)CC(=O)N(CC1CCCO1)c1ccccc12` (stereo not given), the cytotoxicity at 10 µM stood at 5.56%.

Turning to `CN(C)Cc1cc(C2CCCCN2S(=O)(=O)Cc2ccccc2)nn1C` (stereo not given), the cytotoxicity at 10 µM was determined as 0.57%.

On to `O=C(c1ccc(F)cc1)N1C[C@@H]2COC[C@]2(COc2cccnc2)C1`, for which the cytotoxicity at 10 µM was -100%.

For `Cc1cc(C(=O)N(C)Cc2nc(-c3ccccn3)no2)c(C)o1`, the cytotoxicity at 10 µM is 2.84%.

As for `CN1CCN(C(=O)C2(NC(N)=O)CCCCC2)Cc2ccccc21`, the cytotoxicity at 10 µM was -6.32%.

In the case of `CCCNC(=O)CNc1ccc2c(c1)N(C(=O)OC(C)(C)C)CCC2`, the cytotoxicity at 10 µM came out at 13%.

Regarding `O=C(CCNc1ncccn1)N1CCC(Nc2cccnn2)CC1`, the cytotoxicity at 10 µM is -12.9%.

As for `CCC(COC)NC(=O)N1CCC(n2ccc(C(F)(F)F)n2)CC1` (stereo not given), the cytotoxicity at 10 µM is -12%.

In the case of `Cc1cccc(CN2CCn3c(C(=O)N(C)C)cnc3C2)c1`, the cytotoxicity at 10 µM was -69.5%.

As for `Cc1ccc(Oc2ncccc2C(=O)O)c(C)c1`, the cytotoxicity at 10 µM worked out at 2.4%.

For `Cc1nc(CN(C)C(=O)C2CCC(=O)N(CCN(C)C)C2)cs1` (stereo not given), the cytotoxicity at 10 µM is 8.08%.

`CC(C(=O)N1CCc2sccc2C1)N1CCCN(C2CC2)CC1` (stereo not given): the cytotoxicity at 10 µM amounted to 3.86%.

With `CS(=O)(=O)N1CCO[C@@H]2CN(C(=O)Cc3cccs3)CC[C@@H]2C1`, the cytotoxicity at 10 µM is -108%.

As to `CC(C)CC(=O)N1CC(=O)c2sc(Nc3ccc(F)cc3F)nc2C1`, the cytotoxicity at 10 µM is -2.89%.

In the case of `O=C1CC(c2cccc(O)c2)c2sc(C(=O)O)c(-c3ccccc3)c2N1` (stereo not given), the cytotoxicity at 10 µM came out at 6.33%.

Turning to `N#Cc1cccnc1NCCNC(=O)N1CCSCC1`, the cytotoxicity at 10 µM is -1.22%.
